Assay results: ChEMBL document CHEMBL2424583, “Structure-activity relationship and in vitro and in vivo evaluation of the potent cytotoxic anti-microtubule agent N-(4-methoxyphenyl)-N,2,6-trimethyl-6,7-dihydro-5H-cyclopenta[d]pyrimidin-4-aminium chloride and its analogues as antitumor agents” (J Med Chem, 2013)
Active and inactive are the calls of the source. No cut-off for these calls is given here.

Assays:
Mus musculus [1] = assay: Toxicity in athymic nude mouse xenografted in human MDA-MB-231 cells assessed as mortality at 75 mg/kg, ip qd administered on day 14 for 5 days followed by compound readministration on day 27; assay type: organism-based; set-up: dose 75 mg/kg, route intraperitoneal; settings: in vivo, 120 h
Outline: (§1)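 Female athymic nude mice were implanted sc with an MDA-MB-231T tumour fragment, and tumours were staged to about 125 mg. Drug was given ip in 10% DMSO in saline/Tween 80, with courses starting day 14 and repeated from day 27. There were 8 animals per treated group and 16 controls. Read-outs were body weight, deaths, median tumour mass as T/C, days to a predetermined size as T-C/C, and net log cell kill.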

MDA-MB-231 [2] = assay: Antitumor activity against human MDA-MB-231 cells xenografted in athymic nude mouse assessed as tumor growth inhibition at 75 mg/kg, ip qd administered every other day started on day 14 for 5 days followed by compound readministration on day 27 measured on day 31 relative to control; assay type: functional; settings: route intraperitoneal; outline: as §1
MDA-MB-435 = assay: Cytotoxicity against human MDA-MB-435 cells assessed as growth inhibition after 48 hrs by SRB assay; assay type: functional, cell-based; settings: MDA-MB-435, 48 h
MDA-MB-231 [3] = assay: Antitumor activity against human MDA-MB-231 cells xenografted in athymic nude mouse assessed as delay in tumor growth at 75 mg/kg, ip qd administered every other day started on day 14 for 5 days followed by compound readministration on day 27 measured on day 31 relative to control; assay type: functional; settings: route intraperitoneal
Outline: (§2)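 MDA-MB-231T tumor fragments implanted sc in female athymic nude mice and staged to about 125 mg. Dosing was ip in 10% DMSO in saline/Tween 80, with courses starting day 14 and again day 27. Groups had 8 treated animals and 16 controls. Growth delay (T-C/C) is the median days for treated vs control tumors to reach a predetermined size, normalized to control, as %.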

Mus musculus [4] = assay: Toxicity in athymic nude mouse xenografted in human MDA-MB-231 cells assessed as body weight loss at 75 mg/kg, ip qd administered on day 14 for 5 days followed by compound readministration on day 27 (reference value: 6.7%); assay type: organism-based; set-up: dose 75 mg/kg, route intraperitoneal; settings: in vivo, 120 h
MDA-MB-231 [5] = assay: Antitumor activity against human MDA-MB-231 cells xenografted in athymic nude mouse assessed as tumor growth inhibition at 50 mg/kg, ip qd administered on day 14 for 5 days followed by compound readministration on day 27 measured on day 31 relative to control; assay type: functional; settings: route intraperitoneal; outline: as §1
MDA-MB-231 [6] = assay: Antitumor activity against human MDA-MB-231 cells xenografted in athymic nude mouse assessed as tumor free state at 50 mg/kg, ip qd administered on day 14 for 5 days followed by compound readministration on day 27 measured on day 41; assay type: functional, organism-based; set-up: dose 50 mg/kg
Outline: (§3)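 Female athymic nude mice carried sc MDA-MB-231T tumor fragments staged to about 125 mg. Compound was given ip as a solution in 10% DMSO in saline/Tween 80, with courses beginning day 14 and repeated from day 27. Groups had 8 animals, with 16 vehicle controls. Animals were scored as tumor-free on day 41.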

CAKI-1 = assay: Cytotoxicity against human CAKI-1 cells assessed as growth inhibition after 48 hrs by SRB assay; assay type: functional; settings: CAKI-1, 48 h
MDA-MB-231 [7] = assay: Antitumor activity against human MDA-MB-231 cells xenografted in athymic nude mouse assessed as tumor free state at 75 mg/kg, ip qd administered on day 14 for 5 days followed by compound readministration on day 27 measured on day 41; assay type: functional, organism-based; set-up: dose 75 mg/kg; outline: as §3
Mus musculus [8] = assay: Toxicity in athymic nude mouse xenografted in human MDA-MB-231 cells assessed as body weight loss at 50 mg/kg, ip qd administered on day 14 for 5 days followed by compound readministration on day 27 (reference value: 6.7%); assay type: organism-based; set-up: dose 50 mg/kg, route intraperitoneal; settings: in vivo, 120 h
HeLa = assay: Antiproliferative activity against human HeLa cells after 48 hrs by SRB assay; assay type: functional, cell-based
Outline: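 Isogenic pairs: parental SK-OV-3 alongside its Pgp-overexpressing subline MDR-M6-6, and parental HeLa alongside βIII-tubulin-transfected HeLa. Antiproliferative IC50 measured by sulforhodamine B assay, averaged from at least three independent experiments ± SD. Relative resistance is the transduced-line IC50 divided by the parental-line IC50.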

Mus musculus [9] = assay: Toxicity in athymic nude mouse xenografted in human MDA-MB-231 cells assessed as body weight loss at 50 mg/kg, ip bid administered every other day started on day 14 followed by compound readministration every other day started on day 27 (reference value: 6.7%); assay type: organism-based; set-up: dose 50 mg/kg, route intraperitoneal; settings: in vivo
MDA-MB-231 [10] = assay: Antitumor activity against human MDA-MB-231 cells xenografted in athymic nude mouse assessed as tumor free state at 75 mg/kg, ip qd administered every other day started on day 14 for 5 days followed by compound readministration on day 27 measured on day 41; assay type: functional, organism-based; set-up: dose 75 mg/kg; outline: as §3
MDA-MB-231 [11] = assay: Antitumor activity against human MDA-MB-231 cells xenografted in athymic nude mouse assessed as delay in tumor growth at 50 mg/kg, ip bid administered every other day started on day 14 followed by compound readministration every other day started on day 27 measured on day 31 relative to control; assay type: functional; settings: route intraperitoneal; outline: as §2
MDA-MB-231 [12] = assay: Antitumor activity against human MDA-MB-231 cells xenografted in athymic nude mouse assessed as net tumor log cell kill at 50 mg/kg, ip bid administered every other day started on day 14 followed by compound readministration every other day started on day 27; assay type: functional; settings: route intraperitoneal; outline: as §1
MDA-MB-231 [13] = assay: Antitumor activity against human MDA-MB-231 cells xenografted in athymic nude mouse assessed as delay in tumor growth at 50 mg/kg, ip qd administered on day 14 for 5 days followed by compound readministration on day 27 measured on day 31 relative to control; assay type: functional; settings: route intraperitoneal; outline: as §1
[14] = Relative resistance, ratio of IC50 for beta3 tubulin overexpressed in human HeLa cells to IC50 for human HeLa cells
Outline: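 SRB antiproliferative assay on isogenic pairs: parental SK-OV-3 vs Pgp-overexpressing SK-OV-3 MDR-M6-6, and parental HeLa vs βIII-tubulin-transfected HeLa. IC50 is the mean ± SD of at least three independent experiments. Relative resistance (Rr) is the IC50 of the transduced line divided by the IC50 of the parental line.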

| Structure (SMILES) | Activity (Mus musculus [1]) | T/C (MDA-MB-231 [2]) [%] | IC50 (MDA-MB-435) [nM] | Activity (MDA-MB-231 [3]) [%] | %max (Mus musculus [4]) [%] | T/C (MDA-MB-231 [5]) [%] | Activity (MDA-MB-231 [6]) | GI50 (CAKI-1) [nM] | Activity (MDA-MB-231 [7]) | %max (Mus musculus [8]) [%] | IC50 (HeLa) [nM] | %max (Mus musculus [9]) [%] | Activity (MDA-MB-231 [10]) | Activity (MDA-MB-231 [11]) [%] | LCK (MDA-MB-231 [12]) | Activity (MDA-MB-231 [13]) [%] | Ratio IC50 [14] |
| --- | --- | --- | --- | --- | --- | --- | --- | --- | --- | --- | --- | --- | --- | --- | --- | --- | --- |
| COc1ccc(N(C)c2nc(C)nc3c2CCC3)cc1.Cl | Non-toxic | 19 | 7 | 44 | 7.9 | 20 | Active | < 10 | Active | 7.7 | 9.3 | 7.8 | Active | 32 | -1.3 | 27 |  |
| COc1ccc(N(C)c2nc(C)nc3c2CC(C)C3)cc1.Cl (racemic) |  |  |  |  |  |  |  |  |  |  |  |  |  |  |  |  | 0.6 |
